Measurements from ChEMBL document CHEMBL1123801, “Synthesis and antifungal activity of new 1-vinylimidazoles” (1987).
≈ marks a conversion by molar mass, not a printed value.

How the values were obtained:
Type in all cases: functional
Aspergillus fumigatus = experiment: Minimum inhibitory concentration (MIC) against Aspergillus fumigatus
Summary of the method: (§1)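 Broth microdilution in Sabouraud's glucose broth. Final inocula 1×10^5 cells/mL for the yeast (C. albicans) and 1×10^5 conidia/mL for the mold (A. fumigatus) and the dermatophyte (T. asteroides). MIC read as the fungistatic end point. Lowest value of duplicated experiments.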

Candida albicans [1] = experiment: Minimum inhibitory concentration (MIC) against Candida albicans; summary of the method: as §1
Trichophyton benhamiae = experiment: Minimum inhibitory concentration against Trichophyton asteroides; summary of the method: as §1
Candida albicans [2] = experiment: Inhibition of pseudomycelium formation of Candida albicans.; details: read-out: MEC
Summary of the method: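 C. albicans KE-2 (clinical isolate), final inoculum 1×10^6 yeast cells/mL in EMEM with 20% calf serum. Compounds serially diluted by the microtiter dilution system used for MICs. After incubation, wells Giemsa-stained (5% in phosphate buffer) and examined microscopically. MEC (μg/mL) = lowest concentration preventing typical pseudomycelium formation. Lowest value of duplicated experiments.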

Row | SMILES | MIC (Aspergillus fumigatus) [µg/mL] | MIC (Candida albicans [1]) [µg/mL] | MIC (Trichophyton benhamiae) [µg/mL] | minimal effective concentration (Candida albicans [2]) [µg/mL]
1 | C=C(c1ccccc1OC(CCC)c1ccccc1)n1ccnc1 (stereo not given) | 12.5 (≈ 39.3 µM) | 12.5 (≈ 39.3 µM) | 0.4 (≈ 1.26 µM) | 
2 | C=C(c1cc(Cl)ccc1OCCC(C)C)n1cncn1 | > 100 | > 100 | 0.8 (≈ 2.74 µM) | 20
3 | C/C=C(\c1ccccc1OC(C)c1cccc(Cl)c1)n1ccnc1 (stereo not given) | 1.6 (≈ 4.72 µM) | 3.1 (≈ 9.15 µM) | 0.1 (≈ 0.295 µM) | 
4 | CCC=C(c1cc(Cl)ccc1OCc1ccccc1)n1ccnc1 | 1.6 (≈ 4.72 µM) | 6.2 (≈ 18.3 µM) | 1.6 (≈ 4.72 µM) | 
5 | C=C(c1ccccc1OCc1ccc(Cl)c(Cl)c1)n1ccnc1 | 3.1 (≈ 8.98 µM) | 25 (≈ 72.4 µM) | 0.1 (≈ 0.29 µM) | 
6 | CC=C(c1ccccc1OCc1cccc(Cl)c1)n1ccnc1 | 1.6 (≈ 4.93 µM) | 6.2 (≈ 19.1 µM) | 3.1 (≈ 9.54 µM) | 
7 | C=C(c1cc(Cl)cc(Cl)c1OCc1ccc(Cl)cc1)n1ccnc1 | > 100 | > 100 | 6.2 (≈ 16.3 µM) | 
8 | C=C(c1cc(Cl)ccc1OC(C)c1ccccc1)n1ccnc1 (stereo not given) | 6.3 (≈ 19.4 µM) | 25 (≈ 77 µM) | 0.1 (≈ 0.308 µM) | 
9 | C=C(c1cc(Cl)ccc1OCCc1ccccc1)n1ccnc1 | 6.3 (≈ 19.4 µM) | 50 (≈ 154 µM) | 0.1 (≈ 0.308 µM) | 
10 | CC(C)=C(c1ccccc1OCc1ccccc1)n1ccnc1 | 12.5 (≈ 41.1 µM) | 25 (≈ 82.1 µM) | 1.6 (≈ 5.26 µM) | 
11 | C=C(c1cc(Cl)ccc1OC(C)C)n1ccnc1 | 0.8 (≈ 3.04 µM) | 50 (≈ 190 µM) | 0.1 (≈ 0.381 µM) | 5
12 | C=C(c1ccccc1OCc1ccsc1)n1ccnc1 | 3.1 (≈ 11 µM) | 50 (≈ 177 µM) | 0.1 (≈ 0.354 µM) | 
13 | CC(C)=C(c1ccccc1OCc1cccc(Cl)c1)n1ccnc1 | 3.1 (≈ 9.15 µM) | 12.5 (≈ 36.9 µM) | 3.1 (≈ 9.15 µM) | 
14 | C=C(c1cc(Cl)ccc1OCc1ccc(C(=O)OC)cc1)n1ccnc1 | 6.2 (≈ 16.8 µM) | 25 (≈ 67.8 µM) | 0.1 (≈ 0.271 µM) | 
15 | C=C(c1ccccc1)n1ccnc1 | > 100 | > 100 | 100 (≈ 587 µM) | > 20
16 | C=C(c1cc(Cl)ccc1OC)n1ccnc1 | 3.1 (≈ 13.2 µM) | > 100 | 0.4 (≈ 1.7 µM) | 
17 | C=C(c1cc(Cl)ccc1OCCCc1ccccc1)n1ccnc1 | 1.6 (≈ 4.72 µM) | 50 (≈ 148 µM) | 0.2 (≈ 0.59 µM) | 
18 | C=C(c1cc(Cl)ccc1OC(C)c1ccsc1)n1ccnc1 (stereo not given) | 3.1 (≈ 9.37 µM) | 12.5 (≈ 37.8 µM) | 0.1 (≈ 0.302 µM) | 
19 | CC=C(c1cc(Cl)ccc1OCc1ccccc1)n1ccnc1 | 3.1 (≈ 9.54 µM) | 6.2 (≈ 19.1 µM) | 0.2 (≈ 0.616 µM) | 

Row | SMILES | MIC (Aspergillus fumigatus) [µg/mL] | MIC (Candida albicans [1]) [µg/mL] | MIC (Trichophyton benhamiae) [µg/mL] | minimal effective concentration (Candida albicans [2]) [µg/mL]
20 | C/C(CN(C)C)=C(/c1ccccc1OCC(C)C)n1ccnc1 | > 100 | > 100 | 25 (≈ 79.8 µM) | 1.25
21 | C/C(CN(C)C)=C(\c1ccccc1OCC(C)C)n1ccnc1 | > 100 | > 100 | 0.8 (≈ 2.55 µM) | 0.63
22 | C/C=C(\c1cc(Cl)ccc1OCCC)n1ccnc1 | 1.6 (≈ 5.78 µM) | 25 (≈ 90.3 µM) | 0.1 (≈ 0.361 µM) | 0.63
23 | C=C(c1ccccc1OC)n1ccnc1 | 12.5 (≈ 62.4 µM) | > 100 | 1.6 (≈ 7.99 µM) | 
24 | C=C(c1cc(Cl)ccc1OC(CCC)c1ccccc1)n1ccnc1 (stereo not given) | > 100 | > 100 | 0.8 (≈ 2.27 µM) | 
25 | C=C(c1ccccc1OC(C)c1cccc(Cl)c1)n1ccnc1 (stereo not given) | 12.5 (≈ 38.5 µM) | 6.2 (≈ 19.1 µM) | 0.4 (≈ 1.23 µM) | 
26 | C=C(c1ccccc1OC(C)c1ccc(Cl)cc1)n1ccnc1 (stereo not given) | 6.2 (≈ 19.1 µM) | 3.1 (≈ 9.54 µM) | 0.1 (≈ 0.308 µM) | 
27 | C=C(c1cc(Cl)ccc1OC(CC)c1ccccc1)n1ccnc1 (stereo not given) | 12.5 (≈ 36.9 µM) | > 100 | 0.1 (≈ 0.295 µM) | 
28 | CC(C)=C(c1cc(Cl)ccc1OCc1ccc(Cl)c(Cl)c1)n1ccnc1 | 6.2 (≈ 15.2 µM) | 12.5 (≈ 30.7 µM) | 3.1 (≈ 7.6 µM) | 
29 | C=C(c1ccccc1NCc1ccc(Cl)cc1)n1ccnc1 | > 100 | > 100 | > 100 | 
30 | C=C(c1ccccc1OCc1ccccc1Cl)n1ccnc1 | 0.8 (≈ 2.57 µM) | 6.2 (≈ 19.9 µM) | 0.1 (≈ 0.322 µM) | 
31 | C=C(c1ccccc1OCc1ccc(CC)cc1)n1ccnc1 | 25 (≈ 82.1 µM) | 12.5 (≈ 41.1 µM) | 0.1 (≈ 0.329 µM) | 
32 | C=C(c1ccccc1OCCc1ccc(Cl)cc1Cl)n1ccnc1 | 0.4 (≈ 1.11 µM) | 25 (≈ 69.6 µM) | 0.1 (≈ 0.278 µM) | 
33 | CC(C)=C(c1ccccc1OCc1ccc(Cl)cc1Cl)n1ccnc1 | 1.6 (≈ 4.29 µM) | 12.5 (≈ 33.5 µM) | 3.1 (≈ 8.3 µM) | 
34 | C=C(c1ccccc1OCC)n1ccnc1 | 3.1 (≈ 14.5 µM) | > 100 | 0.4 (≈ 1.87 µM) | 
35 | C=C(c1ccccc1OCCCC)n1ccnc1 | 1.6 (≈ 6.6 µM) | 25 (≈ 103 µM) | 50 (≈ 206 µM) | 
36 | C=C(c1ccccc1OCCCOc1ccc(Cl)cc1)n1ccnc1 | 12.5 (≈ 35.2 µM) | 12.5 (≈ 35.2 µM) | 0.1 (≈ 0.282 µM) | 
37 | CC(C)=C(c1ccccc1OCCCOc1ccc(Cl)cc1)n1ccnc1 | 6.2 (≈ 16.2 µM) | 12.5 (≈ 32.6 µM) | 1.6 (≈ 4.18 µM) | 
38 | C=C(c1ccccc1OCc1ccc(C)cc1)n1ccnc1 | 3.1 (≈ 10.7 µM) | 3.1 (≈ 10.7 µM) | 0.1 (≈ 0.344 µM) | 
